How the values were obtained:
[1] = target: T1, Inhibitor of nuclear factor kappa-B kinase subunit beta (Homo sapiens, UniProt O14920); assay: Inhibition of IKKbeta in human U2OS cells assessed as TNFalpha induced IkBalpha degradation at 100 uM preincubated for 1 hr followed by TNFalpha stimulation for 30 mins by Western blot analysis; assay type: cell-based; conditions: 0.5 h
T1 sequence (O14920 whole entry): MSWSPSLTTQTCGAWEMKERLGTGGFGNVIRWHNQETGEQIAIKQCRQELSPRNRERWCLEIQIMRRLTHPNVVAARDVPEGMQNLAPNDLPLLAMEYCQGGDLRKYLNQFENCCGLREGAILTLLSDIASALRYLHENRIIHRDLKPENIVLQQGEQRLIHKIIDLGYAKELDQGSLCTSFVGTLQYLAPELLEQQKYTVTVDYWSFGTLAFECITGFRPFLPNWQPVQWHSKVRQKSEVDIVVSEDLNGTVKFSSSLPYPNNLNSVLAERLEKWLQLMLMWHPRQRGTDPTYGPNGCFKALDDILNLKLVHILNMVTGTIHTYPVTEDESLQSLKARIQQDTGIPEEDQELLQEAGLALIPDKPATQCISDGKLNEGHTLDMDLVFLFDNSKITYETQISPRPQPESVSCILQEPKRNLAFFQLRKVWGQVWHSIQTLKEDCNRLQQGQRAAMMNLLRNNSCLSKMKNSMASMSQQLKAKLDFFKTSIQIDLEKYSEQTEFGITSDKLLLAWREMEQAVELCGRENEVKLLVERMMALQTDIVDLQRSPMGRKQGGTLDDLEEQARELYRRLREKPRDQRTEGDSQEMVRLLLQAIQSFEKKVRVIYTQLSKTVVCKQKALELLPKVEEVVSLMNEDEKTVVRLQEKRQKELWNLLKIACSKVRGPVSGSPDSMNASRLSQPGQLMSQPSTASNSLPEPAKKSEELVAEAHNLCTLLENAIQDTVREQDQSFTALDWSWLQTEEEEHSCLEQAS
Summary of the method: (§1)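 U2OS cells were grown in McCoy's 5A medium at 37 °C under 5% CO2 and made quiescent by 24 h serum deprivation. They were then pretreated with compound before agonist stimulation in serum-free medium. Phospho-p100, IκBα levels and phospho-p65 (Ser536) were assessed by Western blot.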

[2] = target: T1, Inhibitor of nuclear factor kappa-B kinase subunit beta; assay: Inhibition of IKKbeta in human U2OS cells assessed as decrease in TNFalpha induced p65 phosphorylation at ser536 residues at 100 uM preincubated for 1 hr followed by TNFalpha stimulation for 30 mins by Western blot analysis; assay type: cell-based; conditions: 0.5 h; summary of the method: as §1
[3] = target: T2, Inhibitor of nuclear factor kappa-B kinase subunit alpha (Mus musculus) (UniProt Q60680); assay: Inhibition of IKKalpha in IKKbeta knockout mouse embryonic fibroblast cells harboring Adv.NF-kB.luc assessed as IL-1beta induced NF-kB transcriptional activation at 100 uM pretreated for 1 hr followed by IL-1beta stimulation for 6 hrs by luciferase reporter gene assay relative to control; set-up: scale not given: the % may be the effect or the level left
T2 sequence (whole entry): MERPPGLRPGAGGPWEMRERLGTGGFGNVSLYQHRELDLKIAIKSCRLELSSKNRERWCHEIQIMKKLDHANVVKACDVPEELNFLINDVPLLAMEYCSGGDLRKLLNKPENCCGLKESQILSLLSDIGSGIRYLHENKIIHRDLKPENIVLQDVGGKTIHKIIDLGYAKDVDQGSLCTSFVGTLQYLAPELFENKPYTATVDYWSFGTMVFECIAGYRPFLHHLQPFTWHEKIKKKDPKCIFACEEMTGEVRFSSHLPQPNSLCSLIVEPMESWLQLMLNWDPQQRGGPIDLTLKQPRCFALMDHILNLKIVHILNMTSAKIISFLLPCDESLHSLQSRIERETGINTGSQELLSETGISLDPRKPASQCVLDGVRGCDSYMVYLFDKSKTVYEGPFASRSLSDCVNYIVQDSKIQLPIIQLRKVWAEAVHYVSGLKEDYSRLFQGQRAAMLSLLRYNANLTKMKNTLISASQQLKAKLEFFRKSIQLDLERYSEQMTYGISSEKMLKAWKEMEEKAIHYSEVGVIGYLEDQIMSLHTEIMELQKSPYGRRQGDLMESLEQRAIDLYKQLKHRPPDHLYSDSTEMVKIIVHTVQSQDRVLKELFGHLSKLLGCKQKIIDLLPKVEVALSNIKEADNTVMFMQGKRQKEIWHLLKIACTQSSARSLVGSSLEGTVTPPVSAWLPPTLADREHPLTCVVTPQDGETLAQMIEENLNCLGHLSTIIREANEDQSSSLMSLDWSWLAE
Summary of the method: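 IKKβ knockout MEFs infected with Adv.NF-kB.luc (up to 300 pfu/cell, 24 h, 10% DMEM), replated and serum-starved 24 h. Pretreated 1 h with compound, then IL-1β (10 ng/mL) for 6 h. Lysis buffer contained 0.2 mM luciferin, and luminescence was read as RLU. Results are expressed as % of IL-1β + DMSO stimulation.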

[4] = target: Glycogen synthase kinase-3 beta (Homo sapiens) (UniProt P49841); assay: Inhibition of human N-terminal GST-tagged GSK3beta at 10 uM relative to control
Summary of the method: (§2)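 Outsourced commercial kinase panel run at a single concentration, with duplicate assay points.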

[5] = target: Casein kinase I isoform delta (Homo sapiens) (UniProt P48730); assay: Inhibition of recombinant human N-terminal GST-tagged CK1delta (1 to 294 residues) expressed in Escherichia coli at 10 uM relative to control; summary of the method: as §2
[6] = target: Serine/threonine-protein kinase Chk2 (Homo sapiens) (UniProt O96017); assay: Inhibition of N-terminal GST and C-terminal His6 tagged recombinant human CHK2 expressed in Escherichia coli cells at 10 uM relative to control; summary of the method: as §2
[7] = target: Calcium/calmodulin-dependent protein kinase type 1 (Homo sapiens) (UniProt Q14012); assay: Inhibition of N-terminal GST tagged recombinant human CaMK1 (2 end residues) expressed in Escherichia coli cells at 10 uM relative to control; summary of the method: as §2
[8] = target: T3, Aurora kinase A (Homo sapiens) (UniProt O14965); assay: Inhibition of N-terminal His6 tagged recombinant human full length Aurora A expressed in Sf21 cells at 10 uM relative to control; summary of the method: as §2
T3 sequence (whole entry): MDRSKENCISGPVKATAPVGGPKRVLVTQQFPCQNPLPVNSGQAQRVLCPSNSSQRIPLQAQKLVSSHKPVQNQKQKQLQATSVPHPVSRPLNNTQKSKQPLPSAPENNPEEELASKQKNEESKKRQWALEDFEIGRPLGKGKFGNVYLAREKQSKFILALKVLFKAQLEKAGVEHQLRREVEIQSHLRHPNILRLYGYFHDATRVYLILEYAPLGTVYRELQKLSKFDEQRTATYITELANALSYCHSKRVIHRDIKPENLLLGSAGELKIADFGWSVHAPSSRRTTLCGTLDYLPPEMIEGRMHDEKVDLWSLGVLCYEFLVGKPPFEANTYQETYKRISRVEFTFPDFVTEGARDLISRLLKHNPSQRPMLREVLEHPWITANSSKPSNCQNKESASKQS

Serine/threonine-protein kinase Chk2 (Homo sapiens), sequence (O96017 whole entry): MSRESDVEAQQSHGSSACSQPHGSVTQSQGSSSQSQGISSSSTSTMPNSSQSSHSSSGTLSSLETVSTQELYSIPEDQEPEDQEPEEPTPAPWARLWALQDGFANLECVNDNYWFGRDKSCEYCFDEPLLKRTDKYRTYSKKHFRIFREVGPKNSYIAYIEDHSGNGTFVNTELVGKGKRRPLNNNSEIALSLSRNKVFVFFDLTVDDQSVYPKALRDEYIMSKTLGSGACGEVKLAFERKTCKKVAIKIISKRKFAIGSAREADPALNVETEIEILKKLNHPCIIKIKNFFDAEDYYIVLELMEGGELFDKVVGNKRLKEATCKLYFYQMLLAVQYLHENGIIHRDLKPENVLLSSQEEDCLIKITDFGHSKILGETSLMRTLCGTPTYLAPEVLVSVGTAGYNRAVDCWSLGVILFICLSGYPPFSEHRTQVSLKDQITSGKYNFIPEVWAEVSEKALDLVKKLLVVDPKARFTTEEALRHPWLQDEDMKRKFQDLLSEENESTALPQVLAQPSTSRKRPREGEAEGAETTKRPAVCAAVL
Casein kinase I isoform delta (Homo sapiens), sequence (P48730 whole entry, looked up, the tested form may be a part, canonical isoform): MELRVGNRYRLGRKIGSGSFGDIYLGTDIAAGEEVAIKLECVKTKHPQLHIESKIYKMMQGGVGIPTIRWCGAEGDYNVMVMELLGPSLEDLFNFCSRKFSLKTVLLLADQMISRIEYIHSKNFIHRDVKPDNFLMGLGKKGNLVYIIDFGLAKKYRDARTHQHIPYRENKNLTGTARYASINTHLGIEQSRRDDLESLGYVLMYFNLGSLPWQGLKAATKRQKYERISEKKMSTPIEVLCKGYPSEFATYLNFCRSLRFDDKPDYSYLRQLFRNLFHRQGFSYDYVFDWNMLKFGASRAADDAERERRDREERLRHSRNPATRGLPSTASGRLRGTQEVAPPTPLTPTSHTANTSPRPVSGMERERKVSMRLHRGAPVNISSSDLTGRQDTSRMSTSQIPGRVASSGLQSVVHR
Glycogen synthase kinase-3 beta (Homo sapiens), sequence (P49841 whole entry, looked up): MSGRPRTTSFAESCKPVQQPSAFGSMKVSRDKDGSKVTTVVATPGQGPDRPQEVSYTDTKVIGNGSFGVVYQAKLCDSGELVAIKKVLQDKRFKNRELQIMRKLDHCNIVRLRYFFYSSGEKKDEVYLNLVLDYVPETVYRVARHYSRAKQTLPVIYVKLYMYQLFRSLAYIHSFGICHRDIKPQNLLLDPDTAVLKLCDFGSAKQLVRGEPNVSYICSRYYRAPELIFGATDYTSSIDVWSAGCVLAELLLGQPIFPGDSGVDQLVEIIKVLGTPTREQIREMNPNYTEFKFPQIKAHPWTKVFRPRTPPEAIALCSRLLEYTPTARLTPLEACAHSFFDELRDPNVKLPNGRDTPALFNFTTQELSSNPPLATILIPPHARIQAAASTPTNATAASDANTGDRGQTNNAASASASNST
Calcium/calmodulin-dependent protein kinase type 1 (Homo sapiens), sequence (Q14012 whole entry, looked up): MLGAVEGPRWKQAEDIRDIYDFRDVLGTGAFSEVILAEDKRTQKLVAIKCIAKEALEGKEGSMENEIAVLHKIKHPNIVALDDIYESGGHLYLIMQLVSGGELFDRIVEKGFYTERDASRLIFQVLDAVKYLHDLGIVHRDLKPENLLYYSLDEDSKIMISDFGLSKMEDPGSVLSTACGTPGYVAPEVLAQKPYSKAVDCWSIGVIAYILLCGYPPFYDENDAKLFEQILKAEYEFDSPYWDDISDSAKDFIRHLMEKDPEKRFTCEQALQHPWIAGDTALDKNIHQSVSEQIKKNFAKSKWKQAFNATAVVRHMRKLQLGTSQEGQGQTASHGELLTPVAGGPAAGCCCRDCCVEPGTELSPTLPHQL

Question: With `N#Cc1c[nH]c2nc(N)nc(-c3ccc(S(N)(=O)=O)cc3)c12` as the compound, how does the “inhibition (INH)” value [1] read?
Answer: Its value is “Active”.

Question: What about the “inhibition (INH)” value [2] of the same compound?
Answer: The value was “Active”.

Question: And the Activity [3]?
Answer: The Activity was -40.9%.

Question: What about the inhibition [4] of the same compound?
Answer: Its inhibition is > 80%.

Question: And the inhibition [5]?
Answer: The inhibition was > 80%.

Question: What about the inhibition [6] of the same compound?
Answer: The inhibition was > 80%.

Question: And the inhibition [7]?
Answer: Its inhibition is > 80%.

Question: And the inhibition [8]?
Answer: Its inhibition is > 80%.

From ChEMBL document CHEMBL4038327, “Inhibitory Kappa B Kinase α (IKKα) Inhibitors That Recapitulate Their Selectivity in Cells against Isoform-Related Biomarkers” (J Med Chem, 2017)
